ChEMBL document CHEMBL4765426, “Design, synthesis and in vitro anti-influenza A virus evaluation of novel quinazoline derivatives containing S-acetamide and NH-acetamide moieties at C-4” (Eur J Med Chem, 2020)
pIC50: −log10 of the molar value. Activity calls are given as the source filed them.

Experiments:
[1] = Cytotoxicity against human HEK293T cells assessed as reduction in cell viability after 48 hrs by CCK8 assay; type: cell-based, HEK-293T
[2] = Selectivity index, ratio of CC50 for human HEK293T cells to IC50 for Influenza A virus A/WSN/33(H1N1) infected in HEK293T-Gluc cells; type: toxicity, cell-based; details: read-out: Ratio CC50/IC50
[3] = Cytotoxicity against human A549 cells assessed as reduction in cell viability after 48 hrs by CCK8 assay; type: cell-based
[4] = tested on: Influenza A virus; assay: Antiviral activity against Influenza A virus A/WSN/33(H1N1) infected in HEK293T-Gluc cells pretreated for 2 hrs followed by viral infection and measured after 24 hrs by Gaussia luciferase reporter gene assay; type: functional, organism-based; details: A/WSN/1933(H1N1), HEK-293T
How it was run: (§1)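 Reporter cells were HEK293T cells stably transfected with pLenti6-Gluc, which constitutively expresses negative-strand Gaussia luciferase RNA that becomes positive-strand on IAV infection. Cells were infected with A/WSN/33 or A/PR/8/1934 (H1N1). Antiviral activity was read as Gluc signal, and IC50 values were derived. Ribavirin served as positive control.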

[5] = tested on: Influenza A virus; assay: Antiviral activity against Influenza A virus A/PR/8/34 (H1N1) infected in HEK293T-Gluc cells pretreated for 2 hrs followed by viral infection and measured after 24 hrs by Gaussia luciferase reporter gene assay; type: functional, organism-based; details: A/Puerto Rico/8/1934(H1N1), HEK-293T; how it was run: as §1
[6] = tested on: Influenza A virus; assay: Antiviral activity against Influenza A virus A/WSN/33(H1N1) infected in HEK293T-Gluc cells assessed as inhibition of virus infection at 10 uM pretreated for 2 hrs followed by viral infection and measured after 24 hrs by Gaussia luciferase reporter gene assay; type: functional; details: A/WSN/1933(H1N1), HEK-293T, time 26 hrs
How it was run: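 A single-concentration screen at 10 μM was run against A/WSN/33 (H1N1) in HEK293T-Gluc reporter cells. These cells carry a stably transfected pLenti6-Gluc construct expressing negative-strand Gaussia luciferase RNA that is converted to positive strand upon infection. Inhibition ratio of infection was read from Gluc activity.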

[7] = tested on: Influenza A virus; assay: Antiviral activity against Influenza A virus A/WSN/33(H1N1)) infected in A549 cells assessed as inhibition of virus replication at early stage at 2.5 uM after 2 to 4 hrs post infection by time of addition assay; type: functional, organism-based; details: A/WSN/1933(H1N1), time 2-4 hrs
How it was run: (§2)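 For time-of-addition, A549 cells were inoculated with single-cycle A/WSN/33 (H1N1) virus at MOI 0.2, and compound was added at 2.5 μM. Viral yield was measured as Gluc activity at 11 h post-infection. DMSO served as negative control and ribavirin (30 μM) as positive control.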

[8] = tested on: Influenza A virus; assay: Antiviral activity against Influenza A virus A/WSN/33(H1N1)) infected in A549 cells assessed as reduction in viral yield at 2.5 uM preincubated before viral infection by time of addition assay; type: functional, organism-based; details: A/WSN/1933(H1N1); how it was run: as §2
[9] = tested on: Influenza A virus; assay: Antiviral activity against Influenza A virus A/WSN/33(H1N1) infected in HEK293T cells co-transfected with NP/PA/PB1/PB2/pol-LUC/SV40-Renilla assessed as inhibition of viral RNA transcription and replication after 24 hrs by mini-genome replicon system based luciferase assay; type: functional, organism-based; details: A/WSN/1933(H1N1), dose 1.25-2.5 µM
How it was run: (§3)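 In the mini-genome replicon assay, HEK293T cells were transfected with pCAGGS plasmids encoding PB2, PB1, PA and NP, plus pol-LUC and SV40-Renilla, with or without compound (1.25 or 2.5 μM). Firefly and Renilla luciferase were measured 24 h post-transfection and compared against negative control (p<0.01 threshold).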

[10] = tested on: Influenza A virus; assay: Antiviral activity against Influenza A virus A/WSN/33(H1N1) infected in HEK293T cells co-transfected with NP/PA/PB1/PB2/pol-LUC/SV40-Renilla assessed as inhibition of viral RNA transcription and replication at 2.5 uM after 24 hrs by mini-genome replicon system based luciferase assay; type: functional, A/WSN/1933(H1N1); design: scale not given: the % may be the effect or the level left; how it was run: as §3
[11] = Elimination rate constant in Sprague-Dawley rat at 1.25 mg/kg, iv measured up to 24 hrs by HPLC analysis; type: ADME, organism-based; details: in vivo
How it was run: (§4)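 Male Sprague-Dawley rats (n = 3 per route) received a single intravenous dose (1.25 mg/kg) or a single oral dose (25 mg/kg). Plasma concentrations were followed over time, and PK parameters were derived from them. Values are reported as mean ± deviation.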

[12] = Elimination rate constant in Sprague-Dawley rat at 25 mg/kg, po measured up to 24 hrs by HPLC analysis; type: ADME, organism-based; details: in vivo; how it was run: as §4
[13] = Half life in Sprague-Dawley rat at 1.25 mg/kg, iv measured up to 24 hrs by HPLC analysis; type: ADME, organism-based; details: in vivo; how it was run: as §4
[14] = Half life in Sprague-Dawley rat at 25 mg/kg, po measured up to 24 hrs by HPLC analysis; type: ADME, organism-based; details: in vivo; how it was run: as §4
[15] = Tmax in Sprague-Dawley rat at 25 mg/kg, po measured up to 24 hrs by HPLC analysis; type: ADME, organism-based; details: in vivo; how it was run: as §4
[16] = Cmax in Sprague-Dawley rat at 1.25 mg/kg, iv measured up to 24 hrs by HPLC analysis; type: ADME, organism-based; design: route intravenous, dose 1.25 mg/kg, time <=24; details: in vivo; how it was run: as §4
[17] = Cmax in Sprague-Dawley rat at 25 mg/kg, po measured up to 24 hrs by HPLC analysis; type: ADME, organism-based; design: route oral, dose 25 mg/kg, time <=24; details: in vivo; how it was run: as §4
[18] = Initial plasma concentration in Sprague-Dawley rat at 1.25 mg/kg, iv measured up to 24 hrs by HPLC analysis; type: ADME, organism-based; how it was run: as §4
[19] = AUC (0 to t) in Sprague-Dawley rat at 1.25 mg/kg, iv measured up to 24 hrs by HPLC analysis; type: ADME, organism-based; design: route intravenous, dose 1.25 mg/kg, time <=24; details: in vivo; how it was run: as §4
[20] = AUC (0 to t) in Sprague-Dawley rat at 25 mg/kg, po measured up to 24 hrs by HPLC analysis; type: ADME, organism-based; design: route oral, dose 25 mg/kg, time <=24; details: in vivo; how it was run: as §4
[21] = AUC (0 to infinity) in Sprague-Dawley rat at 1.25 mg/kg, iv measured up to 24 hrs by HPLC analysis; type: ADME, organism-based; design: route intravenous, dose 1.25 mg/kg, time <=24; details: in vivo; how it was run: as §4
[22] = AUC (0 to infinity) in Sprague-Dawley rat at 25 mg/kg, po measured up to 24 hrs by HPLC analysis; type: ADME, organism-based; design: route oral, dose 25 mg/kg, time <=24; details: in vivo; how it was run: as §4
[23] = AUMC (0 to t) in Sprague-Dawley rat at 1.25 mg/kg, iv measured up to 24 hrs by HPLC analysis; type: ADME, organism-based; details: in vivo; how it was run: as §4
[24] = AUMC (0 to t) in Sprague-Dawley rat at 25 mg/kg, po measured up to 24 hrs by HPLC analysis; type: ADME, organism-based; details: in vivo; how it was run: as §4
[25] = AUMC (0 to infinity) in Sprague-Dawley rat at 1.25 mg/kg, iv measured up to 24 hrs by HPLC analysis; type: ADME, organism-based; details: in vivo; how it was run: as §4
[26] = AUMC (0 to infinity) in Sprague-Dawley rat at 25 mg/kg, po measured up to 24 hrs by HPLC analysis; type: ADME, organism-based; details: in vivo; how it was run: as §4
[27] = Clearance in Sprague-Dawley rat at 1.25 mg/kg, iv measured up to 24 hrs by HPLC analysis; type: ADME, organism-based; details: in vivo; how it was run: as §4
[28] = Mean residence time in Sprague-Dawley rat at 1.25 mg/kg, iv measured up to 24 hrs by HPLC analysis; type: ADME, organism-based; details: in vivo; how it was run: as §4
[29] = Mean residence time in Sprague-Dawley rat at 25 mg/kg, po measured up to 24 hrs by HPLC analysis; type: ADME, organism-based; details: in vivo; how it was run: as §4
[30] = Volume of distribution at steady state in Sprague-Dawley rat at 1.25 mg/kg, iv measured up to 24 hrs by HPLC analysis; type: ADME, organism-based; details: in vivo, read-out: Vdss; how it was run: as §4
[31] = Oral bioavailability in Sprague-Dawley rat at 25 mg/kg measured up to 24 hrs by HPLC analysis; type: ADME, organism-based; details: in vivo; how it was run: as §4

## NC(=O)c1ncn([C@@H]2O[C@H](CO)[C@@H](O)[C@H]2O)n1 [RIBAVIRIN]
[1]
  CC50 at 48 h: > 100 µM
[2]
  selectivity ratio: > 6.51

## CCN(CC)c1nc(NCC(=O)NCc2ccccc2)c2ccccc2n1
[3]
  CC50 at 48 h: > 100 µM
[4]
  pIC50: 5.30
[1]
  CC50 at 48 h: > 100 µM
[2]
  selectivity ratio: > 20
[5]
  pIC50: 5.24

## O=C(COc1cccc2ccccc12)Nc1ccc(F)cc1
[6]
  inhibition at 10 µM: 78%
[4]
  pIC50: 5.28
[1]
  CC50 at 48 h: > 100 µM
[2]
  selectivity ratio: > 19.1

## O=C(CNc1nc(N2CCCC2)nc2ccccc12)Nc1ccccc1
[3]
  CC50 at 48 h: 19 µM
[6]
  inhibition at 10 µM: 95.8%
[4]
  pIC50: 5.73
[1]
  CC50 at 48 h: 23.3 µM
[2]
  selectivity ratio: 12.4
[5]
  pIC50: 5.83

## O=C(CNc1nc(N2CCc3ccccc3C2)nc2ccccc12)Nc1ccccc1
[3]
  CC50 at 48 h: 10.7 µM
[6]
  inhibition at 10 µM: 98.2%
[4]
  pIC50: 5.41
[1]
  CC50 at 48 h: 36.6 µM
[2]
  selectivity ratio: 9.44
[5]
  pIC50: 6.39

## O=C(CNc1nc(N2CCCC2)nc2ccccc12)Nc1ccc2ccccc2c1
[3]
  CC50 at 48 h: 4.77 µM
[6]
  inhibition at 10 µM: 99.8%
[4]
  pIC50: 5.89
[1]
  CC50 at 48 h: 59.9 µM
[2]
  selectivity ratio: 46.5
[5]
  pIC50: 6.20
[7]
  Activity: Active
[8]
  Activity: inactive
[9]
  Activity: Dose-dependent effect
[10]
  Activity: 80%
[11]
  k el at 24 h: 0.000286 s⁻¹
[12]
  k el at 24 h: 8.89e-05 s⁻¹
[13]
  half-life: 40.8 min
[14]
  half-life: 135 min
[15]
  Tmax: 19.8 min
[16]
  Cmax: 58 ng/mL
[17]
  Cmax: 78.6 ng/mL
[18]
  C0 at 24 h: 80.8 ng/mL
[19]
  AUC(0-t) at 24 h: 34.9 ng·h/mL
[20]
  AUC(0-t) at 24 h: 157 ng·h/mL
[21]
  AUC(0-inf): 39.2 ng·h/mL
[22]
  AUC(0-inf): 183 ng·h/mL
[23]
  AUMCt: 18 hr.hr.ng/ml
[24]
  AUMCt: 313 hr.hr.ng/ml
[25]
  AUMC: 30.6 hr.hr.ng/ml
[26]
  AUMC: 553 hr.hr.ng/ml
[27]
  clearance: 557 mL/min/kg
[28]
  MRT: 47.4 min
[29]
  MRT: 191 min
[30]
  Vd: 26.6 L/kg
[31]
  bioavailability: 22.5%

## CCN(CC)c1nc(SCC(=O)Nc2ccccc2)c2ccccc2n1
[3]
  CC50 at 48 h: > 100 µM
[4]
  pIC50: 5.14
[1]
  CC50 at 48 h: > 100 µM
[2]
  selectivity ratio: > 13.9
[5]
  pIC50: 5.77

## O=C(CSc1nc(N2CCCC2)nc2ccccc12)NC1CC1
[4]
  pIC50: 4.42
[1]
  CC50 at 48 h: > 100 µM
[2]
  selectivity ratio: > 2.61
